Laboratory results reported in ChEMBL document CHEMBL2407075, “Sulphonamido-quinoxalines: search for anticancer agent” (Eur J Med Chem, 2013).

What was measured:
Type in all cases: functional
SK-MEL-2 [1] = test: Growth inhibition of human SK-MEL-2 cells assessed as cell growth at 10^-4 M after 48 hrs by sulforhodamine B assay; conditions: SK-MEL-2, 48 h, read-out: Activity
OVCAR-8 = test: Growth inhibition of human OVCAR8 cells assessed as cell growth at 10^-5 M after 48 hrs by sulforhodamine B assay; conditions: OVCAR-8, 48 h, read-out: Activity
SK-MEL-2 [2] = test: Growth inhibition of human SK-MEL-2 cells assessed as cell growth at 10^-5 M after 48 hrs by sulforhodamine B assay; conditions: SK-MEL-2, 48 h, read-out: Activity
CCRF-CEM [3] = test: Growth inhibition of human CCRF-CEM cells assessed as cell growth at 10^-5 M after 48 hrs by sulforhodamine B assay; conditions: read-out: Activity
SK-MEL-2 [4] = test: Growth inhibition of human SK-MEL-2 cells assessed as cell growth at 10^-6 M after 48 hrs by sulforhodamine B assay; conditions: SK-MEL-2, 48 h, read-out: Activity
HCT-15 = test: Growth inhibition of human HCT15 cells assessed as cell growth at 10^-6 M after 48 hrs by sulforhodamine B assay; conditions: HCT-15, 48 h, read-out: Activity
CCRF-CEM [5] = test: Growth inhibition of human CCRF-CEM cells assessed as cell growth at 10^-6 M after 48 hrs by sulforhodamine B assay; conditions: read-out: Activity
CCRF-CEM [6] = test: Growth inhibition of human CCRF-CEM cells assessed as cell growth at 10^-8 M after 48 hrs by sulforhodamine B assay; conditions: read-out: Activity
CCRF-CEM [7] = test: Growth inhibition of human CCRF-CEM cells after 48 hrs by sulforhodamine B assay; conditions: read-out: LC50 (the source's name)
In short: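 Leukemia suspension cells in RPMI 1640 with 5% FBS and 2 mM L-glutamine were plated at 5000–40,000 cells/well and grown 24 h. Five concentrations (0.01–100 µM) were given for 48 h at 37 °C. Settled cells were fixed with 80% TCA (16% final) and SRB-stained, read at 515 nm. GI50 came from dose–response curves against time-zero and control plates.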

SF-295 = test: Growth inhibition of human SF295 cells after 48 hrs by sulforhodamine B assay; conditions: SF-295, 48 h
In short: (§1)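 Adherent cells in RPMI 1640 with 5% FBS and 2 mM L-glutamine were plated at 5000–40,000 cells/well and grown 24 h. Five concentrations (0.01–100 µM, DMSO stock) were added for 48 h at 37 °C. Cells were fixed with cold TCA (10% final) and stained with SRB, read at 515 nm. GI50 came from log concentration–growth curves against time-zero and control plates.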

HT-29 = test: Growth inhibition of human HT-29 cells after 48 hrs by sulforhodamine B assay; conditions: HT-29, 48 h; in short: as §1
[8] = read-out: LC50 (the source's name)

Compound | growth at 100 µM (SK-MEL-2 [1]) | growth at 10 µM (OVCAR-8) | growth at 10 µM (SK-MEL-2 [2]) | growth at 10 µM (CCRF-CEM [3]) | growth at 1 µM (SK-MEL-2 [4]) | growth at 1 µM (HCT-15) | growth at 1 µM (CCRF-CEM [5]) | growth at 0.01 µM (CCRF-CEM [6]) | CC50 (CCRF-CEM [7]) | GI50 (SF-295) | CC50 (SF-295; [8]) | GI50 (HT-29) | CC50 (HT-29; [8])
O=S(=O)(Nc1ccc(Cl)cc1)c1ccc2nc(-c3ccccc3)c(-c3ccccc3)nc2c1 | 69% | 6% | -56% | -40% | 99% | 87% | 79% | 88% | > 100 µM | – | – | – | –
O=S(=O)(Nc1ccccn1)c1ccc2nc(-c3ccccc3)c(-c3ccccc3)nc2c1 | – | – | – | – | – | – | – | – | – | 1.87 µM | 100 µM | 1.78 µM | > 100 µM
